Bioassay records deposited in PubChem BioAssay by several laboratories.
UBC13 inh = human UBC13 polyubiquitination inhibition | P61088 | UBC13 polyubiquitin chain formation, TR-FRET | inhibition, % at 20 µM | actives 0.47% (n = 330,000) | AID 485273; in the data active = inhibition above about 45%, passing the limit was not always enough
Target sequence (P61088 whole entry, looked up): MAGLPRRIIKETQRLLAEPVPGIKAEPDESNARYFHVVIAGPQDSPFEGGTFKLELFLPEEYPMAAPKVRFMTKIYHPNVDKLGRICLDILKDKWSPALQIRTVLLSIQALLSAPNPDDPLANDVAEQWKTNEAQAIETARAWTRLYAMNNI
ALR inh = blocks human ALR sulfhydryl oxidase activity; purified ALR, DTT oxidation, H2O2 HRP-luminol luminescence; inhibition, % (concentration not given with the values); actives 3.8% (n = 290,000); AID 485317;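 active = mean replicate inhibition above about 79%, with every replicate also reaching it, limit read from the data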
Target sequence (P55789 whole entry, looked up): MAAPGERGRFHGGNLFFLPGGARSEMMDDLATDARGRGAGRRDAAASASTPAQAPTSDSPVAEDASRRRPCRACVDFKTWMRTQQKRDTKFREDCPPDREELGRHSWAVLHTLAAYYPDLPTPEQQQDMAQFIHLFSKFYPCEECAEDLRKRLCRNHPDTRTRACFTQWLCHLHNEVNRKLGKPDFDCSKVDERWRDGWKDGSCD
UBC9 SUMO inh = SUMOylation inhibition. P63279. HTRF SUMOylation assay, SAE1/SAE2 + UBC9, in vitro. inhibition, % at 35 µM. actives 0.36% (n = 290,000); in the data active = inhibition above about 50%, passing the limit was not always enough
Target sequence (P63279 whole entry, looked up): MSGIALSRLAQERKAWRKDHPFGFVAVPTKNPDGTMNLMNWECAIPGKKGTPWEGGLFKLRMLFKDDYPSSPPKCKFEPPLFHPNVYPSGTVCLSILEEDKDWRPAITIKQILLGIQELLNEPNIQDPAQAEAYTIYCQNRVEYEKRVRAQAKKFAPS
PREPL inh = inhibits the human prolyl oligopeptidase-like enzyme; recombinant PREPL, fluorescence polarization activity-based probe; inhibition, % at 5.96 µM; actives 0.68% (n = 320,000); AID 2751; in the data active = inhibition above about 43%
Rin1-Abl PPI inh = inhibitors of human Rin1-Abl protein interaction | P00519+Q13671 | TR-FRET Rin1/Abl binding, biochemical | inhibition, % at 7.35 µM | actives 0.4% (n = 360,000); in the data active = inhibition above about 5%, passing the limit was not always enough
RBBP9 inhibitor = blocks human serine hydrolase RBBP9. AID 1515. actives 0.2% (n = 220,000). recombinant RBBP9, FP-Rh probe fluorescence polarization. inhibition, % at 7.94 µM;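 active = inhibition above the campaign mean of all tested compounds plus 3 SD, cut at about 14% in these data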
Target sequence (O75884 whole entry, looked up): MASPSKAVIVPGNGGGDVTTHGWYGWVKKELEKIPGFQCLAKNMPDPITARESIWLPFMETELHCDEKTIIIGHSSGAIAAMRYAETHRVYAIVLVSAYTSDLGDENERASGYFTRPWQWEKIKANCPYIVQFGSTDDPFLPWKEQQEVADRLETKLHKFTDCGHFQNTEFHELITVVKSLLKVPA
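Test system – recombinant human RBBP9 · Input – RBBP9 2.5 µM in dispensing solution, pre-mixing · Medium – Tris buffer pH 8.0, NaCl, Pluronic · Schedule – preincubation 30 min plus labeling 45 min at 25 °C · Measured by – fluorescence polarization · Measure – % inhibition · Controls – DMSO and no-protein wells · Replicates – one well per compound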
Each line names hits and unclear results; the compound was inactive in the other large screens. A selection: hits, their analogues and other compounds. The true share with any hit is near 4.3%.

Cc1cc(=O)[nH]c(SCC(=O)Nc2nc3c(s2)CCCC3)n1	ALR inh 99
O=C(NCC(O)c1ccc([N+](=O)[O-])cc1)C1=COCCO1 (stereo unspecified)	none (no result: UBC9 SUMO inh, RBBP9 inhibitor)
CCN(CC)c1ccc2c(c1)oc(=O)c1c(Cl)cc(=O)oc12	ALR inh 97
Cc1sc2ncnc(N(C)Cc3ccco3)c2c1C	none
CCCCCCOc1ccc(/C(N)=N/O)cc1	ALR inh 99
Cc1ccc(NC(=S)N/N=C2\CCCCC2C)cc1 (stereo unspecified)	none
CC(=O)c1cc(NC(=O)c2ccc(Cl)cc2)c(=O)oc1/C=C/N(C)C	ALR inh 97
COCCn1c(SCC(=O)c2ccccc2)nc2c(c1=O)SCC2	ALR inh 94
CC(C)OCCCNS(=O)(=O)c1ccc2c(c1)oc(=O)n2C	ALR inh 99
Cc1c(Cl)cccc1NC(=O)CSc1nc(=O)n(CCCN2CCOCC2)c2c1CCC2	ALR inh 94 (no result: UBC9 SUMO inh, RBBP9 inhibitor)
COc1cc(CCC(=O)N2CCN(c3ccccc3)CC2)cc(OC)c1OC	none (no result: RBBP9 inhibitor)
Cc1nc2c(C(=O)NCc3ccccc3Cl)c[nH]n2c(=O)c1Cl	none (no result: ALR inh)
Cc1[nH]c2ccccc2c1/C=N/NC(N)=S	none (no result: ALR inh)
Brc1cc2c(cc1COc1ccc(-c3nn[nH]n3)cc1)OCO2	ALR inh 98
Cc1ccc(S(=O)(=O)N(C)C[C@@H]2Oc3ccc(NC(=O)Cn4cnnn4)cc3C(=O)N([C@@H](C)CO)C[C@H]2C)cc1	none (no result: UBC9 SUMO inh, RBBP9 inhibitor)
Cc1cccc(NC(=O)CCN2CCC(C)CC2)c1	none (no result: RBBP9 inhibitor)
O=[N+]([O-])c1ccc(CSC2=NCCS2)cc1	ALR inh 99 (no result: RBBP9 inhibitor)
O=C1c2ccccc2NC(c2ccc(O)cc2)N1/N=C/c1ccc(O)cc1 (stereo unspecified)	ALR inh 99
Cc1cccc(NC(=O)CSc2nc3nc(C)cc(C)c3c(=O)[nH]2)c1	none
CCCc1c(C(=O)NNc2ccccc2OC)cnn1-c1ccccc1	ALR inh 88
CC1(C)Cc2c(c(-c3ccccc3)nc3[nH][nH]c(=O)c23)CO1	ALR inh 99.2
CCCCCc1c2c(cc(O)c1C(=O)O)OC(=O)c1c(cc(OC)cc1C(=O)CCCC)O2	ALR inh 98 (no result: UBC9 SUMO inh)
CC(=O)Nc1ccc(-c2ccnc3c2CC(C)(C(=O)Nc2cccc(OC(F)(F)F)c2)O3)cc1 (stereo unspecified)	none (no result: UBC13 inh, ALR inh, UBC9 SUMO inh, PREPL inh, RBBP9 inhibitor)
O=C(Oc1ccc[nH]c1=O)c1cccc(Cl)c1	UBC9 SUMO inh 100
COc1ccc(-c2nc(CSCC(=O)NC3CCCC3)c(C)o2)cc1OC	ALR inh 98.8 (no result: RBBP9 inhibitor)
COCCCNC(=O)Cn1c(=O)n(CC(=O)NCCc2ccc(OC)c(OC)c2)c(=O)c2sccc21	none
O=[N+]([O-])c1ccc(S(=O)(=O)NN=Cc2ccc(Cl)c(Cl)c2)cc1	none (no result: UBC13 inh, ALR inh, UBC9 SUMO inh, PREPL inh, RBBP9 inhibitor)
Cc1ccc2nsnc2c1S(=O)(=O)N1CCOCC1	ALR inh 98
COc1cc(CNc2ncc(-c3ccc(Br)cc3)n2C)cc(OC)c1O	ALR inh 86 (no result: RBBP9 inhibitor)
O=C(NCC1CCCO1)c1ccccc1NS(=O)(=O)c1cc([N+](=O)[O-])ccc1Cl (stereo unspecified)	none (no result: ALR inh, UBC9 SUMO inh, RBBP9 inhibitor)
Nc1ccc(S(N)(=O)=O)cc1	none (no result: UBC9 SUMO inh, RBBP9 inhibitor)
Cc1oc(-c2ccccc2Cl)nc1CS(=O)(=O)CC(=O)NCCN1CCOCC1	ALR inh 93.4 (no result: RBBP9 inhibitor)
Cc1ccc(CSc2nn3c(=O)c(C)nnc3s2)cc1	none
COc1cccc(-c2nc(CS(=O)(=O)CC(=O)NCCCN3CCc4ccccc4C3)c(C)o2)c1	ALR inh 99.0
CS(=O)(=O)N1CCN=C1SCc1ccc(Br)cc1	none (no result: RBBP9 inhibitor)
N#CCCn1c(SCC(=O)Nc2ccc(N3CCOCC3)cc2)nc2ccccc21	ALR inh 99
C=CCn1c(SCC(=O)OC)nc2sc3c(c2c1=O)CCN(C)C3	ALR inh 99 (no result: Rin1-Abl PPI inh)
O=C(COC(=O)/C=C/c1ccccc1Cl)NC1CCCC1	none (no result: UBC9 SUMO inh, RBBP9 inhibitor)
N#Cc1c(N)n[nH]c1-c1cc2c([nH]1)CCCC2	ALR inh 98.4
COc1ccc(-n2nnnc2SCc2nc3ccccc3s2)cc1	ALR inh 93
C=CCc1ccc(O)c(-c2ccc(O)c(CC=C)c2)c1	ALR inh 98
O=C(NNc1c2ccccc2nc2ccccc12)C(O)c1ccccc1 (stereo unspecified)	ALR inh 99
C#CCOCCOCCOCCNc1nc(N2CCN(C(=O)[C@H]([C@@H](C)CC)n3cc(CCCN=C(N)N)nn3)CC2)nc(N2CCN(C(=O)[C@H]([C@@H](C)CC)n3cc(CCCN=C(N)N)nn3)CC2)n1	none (no result: ALR inh, PREPL inh, Rin1-Abl PPI inh)
O=C(c1ccsc1)N1CCCC(N2CCN(c3cccc(Cl)c3)CC2)C1 (stereo unspecified)	none (no result: RBBP9 inhibitor)
COCCn1c(SCC(=O)c2cccc(OC)c2)nnc1-c1ccco1	ALR inh 93
CC(C)Cn1c(N)c(C(=O)COC(=O)c2cccn2C)c(=O)n(C)c1=O	none (no result: UBC9 SUMO inh, RBBP9 inhibitor)
C/C(=N\Nc1cccc(C(=O)O)c1)c1cc2ccccc2o1	ALR inh 98.8
O=C(CCl)Nc1cc(-c2ccccc2)nn1-c1ccccc1	ALR inh 98
O=C(CSc1nc(=O)n(CCCN2CCOCC2)c2c1CCCC2)Nc1ccc(Cl)cc1	ALR inh 96 (no result: UBC9 SUMO inh, RBBP9 inhibitor)
COc1ccc(CN2CCC(C)(Oc3ccc(C(C)=O)cc3)C2)c2ccccc12 (stereo unspecified)	none (no result: UBC13 inh, ALR inh, UBC9 SUMO inh, PREPL inh, RBBP9 inhibitor)
O=C(CN1CCOCC1)NCc1cc([N+](=O)[O-])ccc1O	none (no result: RBBP9 inhibitor)
CCN(CC)C(=O)C1=C(C)N(Cc2ccc(OC)cc2)C(=O)C(CC(=O)NC2CC2)C1 (stereo unspecified)	none (no result: UBC13 inh, ALR inh, UBC9 SUMO inh, PREPL inh, RBBP9 inhibitor)
COCCn1nnnc1C(c1ccccc1OC)N1CCN(c2ccccc2)CC1 (stereo unspecified)	ALR inh 84
